GalR3 antag – antagonists of human GalR3; HEK293 GalR3-CNG cAMP membrane potential fluorescence; galR3 body fused to GalR1 C-terminus; inhibition, % at 3 µM; hit rate 0.44% among 360,000;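 active means inhibition above the screen-wide average plus 3 SD, cut at about 13% in these data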;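 further: forskolin and galanin both at EC90 stimulate the cells; cAMP rise reported by CNG channel membrane potential dye signal; 0% = forskolin plus galanin with DMSO and 100% = forskolin alone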
CHO parental Ca – counter-screen: ATP calcium response change in parental CHO cells | parental CHO-K1, ATP-induced calcium, Fluo-8 fluorescence | inhibition, % at 5.6 µM | hit rate 0.63% among 330,000;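 active means inhibition above that plate's mean sample inhibition plus 3 SD, cut at about 26% in these data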;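 further: 0% = ATP-challenged DMSO wells and 100% = DMSO wells without ATP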
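material = parental CHO cells | also added = ATP as calcium-mobilizing challenge | dosing = single point at 5.6 µM | detection = intracellular calcium via Fluo-8 no-wash fluorescent dye | read-out = % inhibition | benchmarks = low control ATP plus DMSO, high control DMSO only | repeats = one well per compound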
OX1R antag-1 – OX1R (human) antagonism; OX1R-expressing cells, FRET antagonist read-out; inhibition, % at 6.6 µM; AID 485270; O43613; hit rate 1.8% among 330,000; in the data active means inhibition mostly above about 38%, no sharp cut-off; inactive means mostly below about 40%;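 further: 0% = agonist challenge alone and 100% = reference antagonist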
Target sequence (O43613 whole entry, looked up): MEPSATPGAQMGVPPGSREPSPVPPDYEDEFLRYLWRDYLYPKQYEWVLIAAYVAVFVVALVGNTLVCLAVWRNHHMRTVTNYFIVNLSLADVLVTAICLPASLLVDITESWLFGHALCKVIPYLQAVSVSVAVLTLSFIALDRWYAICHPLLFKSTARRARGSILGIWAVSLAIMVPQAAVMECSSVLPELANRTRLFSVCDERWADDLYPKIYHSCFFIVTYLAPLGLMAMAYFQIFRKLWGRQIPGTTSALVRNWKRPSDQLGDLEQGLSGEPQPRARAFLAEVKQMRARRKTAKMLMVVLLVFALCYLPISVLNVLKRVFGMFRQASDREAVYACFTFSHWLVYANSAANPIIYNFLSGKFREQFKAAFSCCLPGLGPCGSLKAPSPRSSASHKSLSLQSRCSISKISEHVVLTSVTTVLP
OX1R antag-2 – human HCRTR1 antagonism; CHO/OX1R cells, Fluo-8 calcium fluorescence, orexin A; inhibition, % at 5 µM; O43613; AID 434989; hit rate 0.43% among 330,000;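 active means inhibition above its plate's threshold, mean inhibition of all tested compounds on the plate plus 3 SD, cut at about 37% in these data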;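 further: 0% = orexin A challenge wells and 100% = SB-334867-A antagonist wells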
GPR7 antag – blocks human GPR7 receptor signaling. hit rate 1.1% among 290,000. inhibition, % at 4.4 µM. P48145. AID 1861. GPR7-expressing cells, fluorescence antagonist assay; in the data active means inhibition above about 16%, passing the limit was not always enough;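 further: cells stimulated with the agonist NPW; 0% = agonist with vehicle and 100% = vehicle without agonist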
Numbers without * were called inactive; x = not tested or not shown. A selection: hits, their analogues and other compounds. The true share with any hit is near 3.1%.

SMILES	GalR3 antag	CHO parental Ca	OX1R antag-1	OX1R antag-2	GPR7 antag
COc1ccc(C(=O)Oc2ccc3oc(=O)sc3c2)cc1	-3	57*	0	27	6
COC(=O)/C=C1\SC(N2CCOCC2)=C(c2ccc(OC)cc2)C1=O	-6	-12	70*	-16	-11
CC(C)CC(NC(=O)c1ccc(Cl)cc1)C(=O)OCC(=O)c1ccc2c(c1)NC(=O)CO2 (centres undefined)	-7	63*	42	65*	-4
C/C(=N\N=c1/sc2ccccc2n1C)c1ccccn1	-5	-23	62*	-6	8
CCOc1ccccc1NS(=O)(=O)c1cccc2nsnc12	-7	-8	10	0	3
CC1(C)CC(=O)C=C(c2ccccc2F)C1=O	-5	x	x	x	x
NS(=O)(=O)c1ccc(N=Nc2c[nH]c(=O)c(O)c2)cc1	-8	3	42*	5	-5
CCOc1ccc2nc(-c3ccccc3)nc(SCC(=O)OC)c2c1	-9	-15	3	-18	-14
CC(=O)c1cccc(NC(=O)c2ccc(-c3ccccc3[N+](=O)[O-])o2)c1	5	-26	69*	-7	-16
CC(C)c1[nH]nc2c1C(c1cccc(C(F)(F)F)c1)N(c1ccccc1)C2=O (centres undefined)	-7	x	x	x	x
CSc1ncccc1C(=O)Nc1ccc2nc(C)sc2c1	7	-16	18	-29	-6
COc1ccc(OCCCN2CCC(C(O)(c3ccccc3)c3ccccc3)CC2)cc1	-8	x	x	x	x
CCOC(=O)C1=CCC(c2ccccc2)N(S(C)(=O)=O)C1 (centres undefined)	-4	x	x	x	x
O=C(Nc1ncccc1O)c1ccc(Cl)c(S(=O)(=O)N2CCCC2)c1	-8	x	x	x	x
CCC(C)(C(=O)NC1CCCC1)N(Cc1cccs1)C(=O)Cc1cccs1 (centres undefined)	-7	-8	24	-24	42*
CCOC(=O)C1CCCN(S(=O)(=O)c2ccc(S(=O)(=O)N3CCCC3)cc2)C1 (centres undefined)	-6	37*	36	10	x
Cn1c(=O)c2cc(NC(=O)NCc3ccc(Cl)cc3Cl)ccc2n1Cc1ccccc1	-7	x	x	x	x
O=C(NCCN1CCOCC1)c1cc([N+](=O)[O-])ccc1Cl	-9	-5	23	-13	-13
N#C/C(=C\c1ccc(O)cc1)c1nc2ccccc2o1	11	-2	24	-4	-3
CC(=O)C(C)n1c(CN(C)Cc2ccccc2)nc2c1c(=O)n(C)c(=O)n2C (centres undefined)	-4	-7	13	8	-1
Cc1cc(N/N=C/c2ccc([N+](=O)[O-])o2)nc2ccccc12	-5	-6	42*	25	6
CC(C)Cn1c(N)c(C(=O)COC(=O)CCc2nc3ccccc3c(=O)[nH]2)c(=O)n(C)c1=O	-3	-25	1	-33	x
COc1ccccc1C(=O)Nc1nc2ccc(S(C)(=O)=O)cc2s1	-7	-10	41*	1	1
Cc1cccn2c(CN(C)C3CCOC3)c(C(=O)N3CCCCC3)nc12 (centres undefined)	-6	-15	12	-23	-2
O=C1N=C(N2CCCCC2)S/C1=C\c1ccncc1	-6	-2	45*	-1	-15
SMILES	GalR3 antag	CHO parental Ca	OX1R antag-1	OX1R antag-2	GPR7 antag
COCCNC(=O)C1CC(c2ccc([N+](=O)[O-])cc2)=NO1 (centres undefined)	-4	-4	69*	-1	-11
CC(C)C1O/C(=N/C(=O)Nc2ccc(Cl)c(Cl)c2)NC1=O (centres undefined)	2	44*	11	38	17
CC(=O)O[C@@H]1C=C[C@@H](C#Cc2ccc(C(C)(C)C)cc2)O[C@@H]1COC(=O)Nc1ccccc1	-1	x	x	x	x
CCn1c(=N)n(CC(=O)c2ccc(Br)s2)c2ccccc21	-10	-27	31	-16	20*
O=c1c2ccccc2c(C=Nc2cccc(S(=O)(=O)NCc3ccco3)c2)c(O)n1-c1ccc(Cl)cn1	-2	-7	66*	4	-6
Cn1cc(-c2ccc(C(=O)Nc3cccc(Oc4ccccc4)c3)c3occc23)cn1	-1	x	x	x	x
COC(=O)[C@]12CCCCC=C1N(Cc1ccc(Cl)cc1Cl)C(=O)[C@H](CC(=O)NCCc1ccccc1OC)C2	-5	x	x	x	x
O=[N+]([O-])c1cc(S(=O)(=O)Nc2cccc(C(F)(F)F)c2)ccc1-n1nnc2ccccc21	-3	43*	88*	45*	-8
COc1ccccc1-c1cc(C(F)(F)F)nc(S(=O)(=O)CCCC(=O)Nc2cc(C)on2)n1	0	-8	10	0	10
Cc1ccc(S(=O)(=O)c2c(C)nn(C(C)(C)C)c2OC(=O)CC(C)C)cc1	-4	31*	16	-12	-20

Screening data (PubChem)
